Experimental data: ChEMBL document CHEMBL4257467, “Synthesis and pharmaceutical characterization of site specific mycophenolic acid-modified Xenopus glucagon-like peptide-1 analogs” (Medchemcomm, 2018)
*1 amine or outer side, *2 acyl side, *3 side chain or, on linkers, in order; H or OH if unused. Where a SMILES comes first, the peptide text is derived from it. Side-chain parts run from the residue outwards. The star is where a group is joined. Mycophenolyl = COc1c(C)c2c(c(O)c1C/C=C(\C)CCC(=O)*)C(=O)OC2; γGlu = O=C(O)[C@H](CCC(=O)[*:2])N[*:1]; 12Ado = NCCCCCCCCCCCC(=O)O; Ahx = NCCCCCC(=O)O

Molecular target: Glucagon-like peptide 1 receptor (Homo sapiens, UniProt P43220)
Assay: Agonist activity at human GLP1 receptor expressed in HEK293 cells assessed as increase in cAMP level after 30 mins by HTRF method
Assay type: functional, cell-based
Outline: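 HEK293 cells stably expressing human GLP-1 receptor, thawed, suspended in DMEM with 20 mM HEPES, 2 mM L-Glu, 0.5% FBS, 1% pen-strep. Compounds dissolved in DMSO, diluted in assay buffer to 1 × 10−13–1 × 10−6 M final, 30 min at 37 °C in 5% CO2. cAMP read by HTRF. EC50 as means ± SD of three individual experiments, n = 3.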

Chain of Glucagon-like peptide 1 receptor (P43220 whole entry): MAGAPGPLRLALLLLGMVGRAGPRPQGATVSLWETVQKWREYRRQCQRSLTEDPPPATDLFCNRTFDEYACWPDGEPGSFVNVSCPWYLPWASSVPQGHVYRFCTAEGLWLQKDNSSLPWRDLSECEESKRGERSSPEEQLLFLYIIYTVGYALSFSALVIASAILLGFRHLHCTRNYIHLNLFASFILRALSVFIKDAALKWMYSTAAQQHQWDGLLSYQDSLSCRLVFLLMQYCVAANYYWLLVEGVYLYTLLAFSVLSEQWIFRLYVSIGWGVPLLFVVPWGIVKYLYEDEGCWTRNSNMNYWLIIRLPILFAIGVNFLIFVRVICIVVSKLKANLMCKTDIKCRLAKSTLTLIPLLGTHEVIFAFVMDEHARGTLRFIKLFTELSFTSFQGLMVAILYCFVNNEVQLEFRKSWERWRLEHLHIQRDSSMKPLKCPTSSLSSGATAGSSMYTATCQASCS

Row | Compound | EC50 [nM]
1 | CC[C@H](C)[C@H](NC(=O)[C@H](CC(C)C)NC(=O)[C@H](Cc1c[nH]c2ccccc12)NC(=O)[C@H](CCC(=O)O)NC(=O)[C@@H](NC(=O)[C@H](Cc1ccccc1)NC(=O)[C@H](CCC(=O)O)NC(=O)[C@H](CCCCNC(=O)CC[C@H](NC(=O)CCCCCNC(=O)CC/C(C)=C/Cc1c(O)c2c(c(C)c1OC)COC2=O)C(=O)O)NC(=O)[C@H](C)NC(=O)[C@H](C)NC(=O)[C@H](CCC(=O)O)NC(=O)[C@H](CCC(=O)O)NC(=O)[C@H](CCC(=O)O)NC(=O)[C@H](CC(C)C)NC(=O)[C@H](Cc1ccc(O)cc1)NC(=O)[C@H](CCC(=O)O)NC(=O)[C@@H](NC(=O)[C@@H](NC(=O)[C@H](CC(=O)O)NC(=O)[C@H](CC(N)=O)NC(=O)[C@@H](NC(=O)[C@H](Cc1ccc(O)cc1)NC(=O)[C@@H](NC(=O)CNC(=O)[C@H](CCC(=O)O)NC(=O)CNC(=O)[C@@H](N)Cc1cnc[nH]1)[C@@H](C)O)[C@@H](C)O)C(C)C)[C@@H](C)O)[C@@H](C)CC)C(=O)N[C@@H](CCCCN)C(=O)NCC(=O)N[C@@H](CCCCN)C(=O)O (H-HGEGTYTNDVTEYLEEEAAK([γGlu-Ahx-Mycophenolyl])EFIEWLIKGK-OH) | 6.9
2 | H-HGEGTYTNDVTEYLEEEAAKEFIEWLIKGK-OH | 5.4
3 | CC[C@H](C)[C@H](NC(=O)[C@H](CC(C)C)NC(=O)[C@H](Cc1c[nH]c2ccccc12)NC(=O)[C@H](CCC(=O)O)NC(=O)[C@@H](NC(=O)[C@H](Cc1ccccc1)NC(=O)[C@H](CCC(=O)O)NC(=O)[C@H](CCCCN)NC(=O)[C@H](C)NC(=O)[C@H](C)NC(=O)[C@H](CCC(=O)O)NC(=O)[C@H](CCC(=O)O)NC(=O)[C@H](CCC(=O)O)NC(=O)[C@H](CC(C)C)NC(=O)[C@H](Cc1ccc(O)cc1)NC(=O)[C@H](CCC(=O)O)NC(=O)[C@@H](NC(=O)[C@@H](NC(=O)[C@H](CC(=O)O)NC(=O)[C@H](CC(N)=O)NC(=O)[C@@H](NC(=O)[C@H](Cc1ccc(O)cc1)NC(=O)[C@@H](NC(=O)CNC(=O)[C@H](CCC(=O)O)NC(=O)CNC(=O)[C@@H](N)Cc1cnc[nH]1)[C@@H](C)O)[C@@H](C)O)C(C)C)[C@@H](C)O)[C@@H](C)CC)C(=O)N[C@@H](CCCCNC(=O)CC[C@H](NC(=O)CCCCCNC(=O)CC/C(C)=C/Cc1c(O)c2c(c(C)c1OC)COC2=O)C(=O)O)C(=O)NCC(=O)N[C@@H](CCCCN)C(=O)O (H-HGEGTYTNDVTEYLEEEAAKEFIEWLIK([γGlu-Ahx-Mycophenolyl])GK-OH) | 11.8
4 | CC[C@H](C)[C@H](NC(=O)[C@H](CC(C)C)NC(=O)[C@H](Cc1c[nH]c2ccccc12)NC(=O)[C@H](CCC(=O)O)NC(=O)[C@@H](NC(=O)[C@H](Cc1ccccc1)NC(=O)[C@H](CCC(=O)O)NC(=O)[C@H](CCCCN)NC(=O)[C@H](C)NC(=O)[C@H](C)NC(=O)[C@H](CCC(=O)O)NC(=O)[C@H](CCC(=O)O)NC(=O)[C@H](CCC(=O)O)NC(=O)[C@H](CC(C)C)NC(=O)[C@H](Cc1ccc(O)cc1)NC(=O)[C@H](CCC(=O)O)NC(=O)[C@@H](NC(=O)[C@@H](NC(=O)[C@H](CC(=O)O)NC(=O)[C@H](CC(N)=O)NC(=O)[C@@H](NC(=O)[C@H](Cc1ccc(O)cc1)NC(=O)[C@@H](NC(=O)CNC(=O)[C@H](CCC(=O)O)NC(=O)CNC(=O)[C@@H](N)Cc1cnc[nH]1)[C@@H](C)O)[C@@H](C)O)C(C)C)[C@@H](C)O)[C@@H](C)CC)C(=O)N[C@@H](CCCCN)C(=O)NCC(=O)N[C@@H](CCCCNC(=O)CC[C@H](NC(=O)CCCCCNC(=O)CC/C(C)=C/Cc1c(O)c2c(c(C)c1OC)COC2=O)C(=O)O)C(=O)O (H-HGEGTYTNDVTEYLEEEAAKEFIEWLIKGK([γGlu-Ahx-Mycophenolyl])-OH) | 16.8

Further compounds by falling EC50, results first:

Row | EC50 [nM] | Compound
5 | 23.5 | CC[C@H](C)[C@H](NC(=O)[C@H](CC(C)C)NC(=O)[C@H](Cc1c[nH]c2ccccc12)NC(=O)[C@H](CCC(=O)O)NC(=O)[C@@H](NC(=O)[C@H](Cc1ccccc1)NC(=O)[C@H](CCC(=O)O)NC(=O)[C@H](CCCCN)NC(=O)[C@H](C)NC(=O)[C@H](C)NC(=O)[C@H](CCC(=O)O)NC(=O)[C@H](CCC(=O)O)NC(=O)[C@H](CCC(=O)O)NC(=O)[C@H](CC(C)C)NC(=O)[C@H](Cc1ccc(O)cc1)NC(=O)[C@H](CCC(=O)O)NC(=O)[C@@H](NC(=O)[C@@H](NC(=O)[C@H](CC(=O)O)NC(=O)[C@H](CC(N)=O)NC(=O)[C@@H](NC(=O)[C@H](Cc1ccc(O)cc1)NC(=O)[C@@H](NC(=O)CNC(=O)[C@H](CCC(=O)O)NC(=O)CNC(=O)[C@@H](N)Cc1cnc[nH]1)[C@@H](C)O)[C@@H](C)O)C(C)C)[C@@H](C)O)[C@@H](C)CC)C(=O)N[C@@H](CCCCN)C(=O)NCC(=O)N[C@@H](CCCCNC(=O)CC[C@H](NC(=O)CCCCCCCCCCCNC(=O)CC/C(C)=C/Cc1c(O)c2c(c(C)c1OC)COC2=O)C(=O)O)C(=O)O (H-HGEGTYTNDVTEYLEEEAAKEFIEWLIKGK([γGlu-12Ado-Mycophenolyl])-OH)
6 | 16.3 | CC[C@H](C)[C@H](NC(=O)[C@H](CC(C)C)NC(=O)[C@H](Cc1c[nH]c2ccccc12)NC(=O)[C@H](CCC(=O)O)NC(=O)[C@@H](NC(=O)[C@H](Cc1ccccc1)NC(=O)[C@H](CCC(=O)O)NC(=O)[C@H](CCCCN)NC(=O)[C@H](C)NC(=O)[C@H](C)NC(=O)[C@H](CCC(=O)O)NC(=O)[C@H](CCC(=O)O)NC(=O)[C@H](CCC(=O)O)NC(=O)[C@H](CC(C)C)NC(=O)[C@H](Cc1ccc(O)cc1)NC(=O)[C@H](CCC(=O)O)NC(=O)[C@@H](NC(=O)[C@@H](NC(=O)[C@H](CC(=O)O)NC(=O)[C@H](CC(N)=O)NC(=O)[C@@H](NC(=O)[C@H](Cc1ccc(O)cc1)NC(=O)[C@@H](NC(=O)CNC(=O)[C@H](CCC(=O)O)NC(=O)CNC(=O)[C@@H](N)Cc1cnc[nH]1)[C@@H](C)O)[C@@H](C)O)C(C)C)[C@@H](C)O)[C@@H](C)CC)C(=O)N[C@@H](CCCCNC(=O)CC[C@H](NC(=O)CCCCCCCCCCCNC(=O)CC/C(C)=C/Cc1c(O)c2c(c(C)c1OC)COC2=O)C(=O)O)C(=O)NCC(=O)N[C@@H](CCCCN)C(=O)O (H-HGEGTYTNDVTEYLEEEAAKEFIEWLIK([γGlu-12Ado-Mycophenolyl])GK-OH)
7 | 7.3 | CC[C@H](C)[C@H](NC(=O)[C@H](CC(C)C)NC(=O)[C@H](Cc1c[nH]c2ccccc12)NC(=O)[C@H](CCC(=O)O)NC(=O)[C@@H](NC(=O)[C@H](Cc1ccccc1)NC(=O)[C@H](CCC(=O)O)NC(=O)[C@H](CCCCNC(=O)CC[C@H](NC(=O)CCCCCCCCCCCNC(=O)CC/C(C)=C/Cc1c(O)c2c(c(C)c1OC)COC2=O)C(=O)O)NC(=O)[C@H](C)NC(=O)[C@H](C)NC(=O)[C@H](CCC(=O)O)NC(=O)[C@H](CCC(=O)O)NC(=O)[C@H](CCC(=O)O)NC(=O)[C@H](CC(C)C)NC(=O)[C@H](Cc1ccc(O)cc1)NC(=O)[C@H](CCC(=O)O)NC(=O)[C@@H](NC(=O)[C@@H](NC(=O)[C@H](CC(=O)O)NC(=O)[C@H](CC(N)=O)NC(=O)[C@@H](NC(=O)[C@H](Cc1ccc(O)cc1)NC(=O)[C@@H](NC(=O)CNC(=O)[C@H](CCC(=O)O)NC(=O)CNC(=O)[C@@H](N)Cc1cnc[nH]1)[C@@H](C)O)[C@@H](C)O)C(C)C)[C@@H](C)O)[C@@H](C)CC)C(=O)N[C@@H](CCCCN)C(=O)NCC(=O)N[C@@H](CCCCN)C(=O)O (H-HGEGTYTNDVTEYLEEEAAK([γGlu-12Ado-Mycophenolyl])EFIEWLIKGK-OH)
